pEC50, pIC50: −log10 of the molar value.
Columns and labels:
Mus musculus [1] = assay: Compound tested in vivo for highest […] administered intraperitoneally that reduces the L1210 leukemia cell growth; type: functional
How it was run: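 Highest nonlethal dose (LD0) found for each compound after one intraperitoneal injection into DBA/2 mice.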

Escherichia coli = assay: Compound was evaluated for the effective dose, as compared to controls against Escherichia coli BL 101; type: functional; details: read-out: ED50 (the source's name)
How it was run: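 Bacteriostatic test on E. coli BL 101, a quaternary-ammonium-sensitive strain, and on Salmonella typhimurium TA 98. Inocula from master plates were grown overnight at 37 °C and diluted 1000-fold in the same medium. Cultures were shaken at 37 °C, with drugs added after 2 h of growth at graded concentrations. Growth was followed by turbidity at 650 nm. ED50 is the dose halving growth rate versus controls, from a regression of % inhibition on log dose.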

Nucleic Acid = assay: Apparent binding constant (Kapp) for calf thymus DNA was measured by competition with ethidium bromide; type: nucleic-acid assay; details: Bos taurus
How it was run: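 Calf thymus DNA binding measured by ethidium bromide competition in 0.2 M Tris-HCl buffer, pH 7.40. Apparent binding constants were derived from Scatchard plots.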

L1210 = assay: Dose that reduces the L1210 leukemia cell growth in vitro by 50% after 48 hr as compared to controls; type: functional; details: Mus musculus, L1210, 48 h; read-out: ID50 (the source's name)
How it was run: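 L1210 leukemia cells were grown in vitro with graded drug doses for 48 h. ID50 is the dose that reduces cell growth by 50% versus controls, read from a regression line of % growth inhibition against log dose. 50% inhibition corresponds to a twofold increase in generation time.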

Mus musculus [2] = assay: Percent Increase in life span (ILS) over controls (10e5 L1210 leukemia cells) at LD0/2 by ip administration of the drug into mouse (single injection 2 hr after cell grafting); type: functional
How it was run: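 DBA/2 mice were inoculated with 10⁵ L1210 cells and then given one intraperitoneal dose at LD0/2, the LD0 being the highest nonlethal single ip dose. Life span was compared with untreated controls as ILS = (T − C)/C × 100. ILS > 25% was counted as a significant antitumor effect.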

Salmonella typhimurium = assay: Compound was evaluated for the effective dose, as compared to controls against Salmonella typhimurium TA98; details: read-out: ED50 (the source's name)

Cc1c2cc[n+](C)cc2c(C)c2c1[nH]c1ccc(O)cc12 [ELLIPTINIUM]
LD0 (Mus musculus [1]): 5 mg/kg
pEC50 (Escherichia coli): 5.45
K app (Nucleic Acid): 1.3e+06 M⁻¹
pIC50 (L1210): 7.30
ILS (Mus musculus [2]): 53

Cc1c2cc[n+](C)cc2c(C)c2c1[nH]c1ccc(O)c(/N=C/C(=O)O)c12
LD0 (Mus musculus [1]): 20 mg/kg
pEC50 (Escherichia coli): 5.50
K app (Nucleic Acid): 80000 M⁻¹
pEC50 (Salmonella typhimurium): 4.00
pIC50 (L1210): 6.27
ILS (Mus musculus [2]): 0

C/C(=N\c1c(O)ccc2[nH]c3c(C)c4cc[n+](C)cc4c(C)c3c12)C(=O)O
LD0 (Mus musculus [1]): 20 mg/kg
pEC50 (Escherichia coli): 5.71
K app (Nucleic Acid): 470000 M⁻¹
pEC50 (Salmonella typhimurium): 4.30
pIC50 (L1210): 6.70
ILS (Mus musculus [2]): 23

Cc1c2cc[n+](C)cc2c(C)c2c1[nH]c1ccccc12
LD0 (Mus musculus [1]): 12.5 mg/kg
K app (Nucleic Acid): 230000 M⁻¹
ILS (Mus musculus [2]): 22

Cc1c2cc[n+](C)cc2c(C)c2c1[nH]c1ccc(O)c(/N=C(\CC(C)C)C(=O)O)c12
LD0 (Mus musculus [1]): 10 mg/kg
pEC50 (Escherichia coli): 6.12
K app (Nucleic Acid): 260000 M⁻¹
pEC50 (Salmonella typhimurium): 5.63
pIC50 (L1210): 6.55
ILS (Mus musculus [2]): 35

Cc1c2cc[n+](C)cc2c(C)c2c1[nH]c1ccc(O)c(/N=C(/C(=O)O)C(C)C)c12
LD0 (Mus musculus [1]): 15 mg/kg
pEC50 (Escherichia coli): 6.74
K app (Nucleic Acid): 210000 M⁻¹
pEC50 (Salmonella typhimurium): 5.78
pIC50 (L1210): 6.51
ILS (Mus musculus [2]): 31.5

Reference: ChEMBL document CHEMBL1122723, “Potential antitumor agents: synthesis and biological properties of aliphatic amino acid 9-hydroxyellipticinium derivatives” (1984)
